Assay results as given in ChEMBL document CHEMBL1152689, “Synthesis, tautomerism, and antimicrobial, anti-HCV, anti-SSPE, antioxidant, and antitumor activities of arylazobenzosuberones” (Bioorg Med Chem, 2009).
Values after ≈ are worked out from the molar mass of the structure shown. Active and inactive are the calls of the source. No cut-off for these calls is given here.

What was measured:
[1] = system: Penicillium italicum; experiment: Antimicrobial activity against Penicillium italicum at 5 ug/mL by agar diffusion method; assay type: functional; settings: read-out: IZ
[2] = system: Syncephalastrum racemosum; experiment: Antimicrobial activity against Syncephalastrum racemosum at 5 ug/mL by agar diffusion method; assay type: functional; settings: read-out: IZ
[3] = system: Candida albicans; experiment: Antimicrobial activity against Candida albicans at 5 ug/mL by agar diffusion method; assay type: functional; settings: read-out: IZ
[4] = system: Staphylococcus aureus; experiment: Antimicrobial activity against Staphylococcus aureus at 5 ug/mL by agar diffusion method; assay type: functional; settings: read-out: IZ
[5] = system: Pseudomonas aeruginosa; experiment: Antimicrobial activity against Pseudomonas aeruginosa at 5 ug/mL by agar diffusion method; assay type: functional; settings: read-out: IZ
[6] = system: Bacillus subtilis; experiment: Antimicrobial activity against Bacillus subtilis at 5 ug/mL by agar diffusion method; assay type: functional; settings: read-out: IZ
[7] = system: Escherichia coli; experiment: Antimicrobial activity against Escherichia coli at 5 ug/mL by agar diffusion method; assay type: functional; settings: read-out: IZ
[8] = system: Aspergillus fumigatus; experiment: Antimicrobial activity against Aspergillus fumigatus at 2.5 ug/mL by agar diffusion method; assay type: functional; settings: read-out: IZ
[9] = system: Penicillium italicum; experiment: Antimicrobial activity against Penicillium italicum at 2.5 ug/mL by agar diffusion method; assay type: functional; settings: read-out: IZ
[10] = system: Syncephalastrum racemosum; experiment: Antimicrobial activity against Syncephalastrum racemosum at 2.5 ug/mL by agar diffusion method; assay type: functional; settings: read-out: IZ
[11] = system: Candida albicans; experiment: Antimicrobial activity against Candida albicans at 2.5 ug/mL by agar diffusion method; assay type: functional; settings: read-out: IZ
[12] = system: Staphylococcus aureus; experiment: Antimicrobial activity against Staphylococcus aureus at 2.5 ug/mL by agar diffusion method; assay type: functional; settings: read-out: IZ
[13] = system: Pseudomonas aeruginosa; experiment: Antimicrobial activity against Pseudomonas aeruginosa at 2.5 ug/mL by agar diffusion method; assay type: functional; settings: read-out: IZ
[14] = system: Bacillus subtilis; experiment: Antimicrobial activity against Bacillus subtilis at 2.5 ug/mL by agar diffusion method; assay type: functional; settings: read-out: IZ
[15] = system: Escherichia coli; experiment: Antimicrobial activity against Escherichia coli at 2.5 ug/mL by agar diffusion method; assay type: functional; settings: read-out: IZ
[16] = system: Aspergillus fumigatus; experiment: Antimicrobial activity against Aspergillus fumigatus at 1.25 ug/mL by agar diffusion method; assay type: functional; settings: read-out: IZ
[17] = system: Penicillium italicum; experiment: Antimicrobial activity against Penicillium italicum at 1.25 ug/mL by agar diffusion method; assay type: functional; settings: read-out: IZ
[18] = system: Syncephalastrum racemosum; experiment: Antimicrobial activity against Syncephalastrum racemosum at 1.25 ug/mL by agar diffusion method; assay type: functional; settings: read-out: IZ
[19] = system: Candida albicans; experiment: Antimicrobial activity against Candida albicans at 1.25 ug/mL by agar diffusion method; assay type: functional; settings: read-out: IZ
[20] = system: Staphylococcus aureus; experiment: Antimicrobial activity against Staphylococcus aureus at 1.25 ug/mL by agar diffusion method; assay type: functional; settings: read-out: IZ
[21] = system: Pseudomonas aeruginosa; experiment: Antimicrobial activity against Pseudomonas aeruginosa at 1.25 ug/mL by agar diffusion method; assay type: functional; settings: read-out: IZ
[22] = system: Bacillus subtilis; experiment: Antimicrobial activity against Bacillus subtilis at 1.25 ug/mL by agar diffusion method; assay type: functional; settings: read-out: IZ
[23] = system: Escherichia coli; experiment: Antimicrobial activity against Escherichia coli at 1.25 ug/mL by agar diffusion method; assay type: functional; settings: read-out: IZ
[24] = system: Aspergillus fumigatus; experiment: Antimicrobial activity against Aspergillus fumigatus by agar diffusion method; assay type: functional
Outline: (§1)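 Agar diffusion on plates against bacteria and fungi. MIC taken as the lowest concentration giving no visible growth on the plate.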

[25] = system: Penicillium italicum; experiment: Antimicrobial activity against Penicillium italicum by agar diffusion method; assay type: functional; outline: as §1
[26] = system: Syncephalastrum racemosum; experiment: Antimicrobial activity against Syncephalastrum racemosum by agar diffusion method; assay type: functional; outline: as §1
[27] = system: Candida albicans; experiment: Antimicrobial activity against Candida albicans by agar diffusion method; assay type: functional; outline: as §1
[28] = system: Staphylococcus aureus; experiment: Antimicrobial activity against Staphylococcus aureus by agar diffusion method; assay type: functional; outline: as §1
[29] = system: Bacillus subtilis; experiment: Antimicrobial activity against Bacillus subtilis by agar diffusion method; assay type: functional; outline: as §1
[30] = system: Escherichia coli; experiment: Antimicrobial activity against Escherichia coli by agar diffusion method; assay type: functional; outline: as §1
[31] = system: Hepatitis C virus; experiment: Antiviral activity against HCV by cell based replicon assay; assay type: functional, Hepacivirus hominis
Outline: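 HCV replicon cells plated at 1×10^4 per well. Next day incubated at 37 °C with serially diluted compound in DMEM with 2% FBS and 0.5% DMSO. HCV RNA copy number measured by quantitative RT-PCR on total cellular RNA. Each point is the average of five replicates. Cytotoxicity measured by MTS in parallel.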

[32] = system: Measles morbillivirus; experiment: Antiviral activity against Measles virus infected in intracranially dosed hamster assessed as inhibition of subacute sclerosing panencephalitis; assay type: functional
Outline: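 Hamsters under ether anesthesia injected intracranially, into the subarachnoid space at 2 mm depth, at 5, 10 and 20 mg/kg/day for 10 days. Four animals per group sacrificed on days 1–20. Brains homogenized in PBS and centrifuged, supernatant deproteinized with ethanol, then MIC in brain tissue determined by HPLC and bioassay.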

[33] = system: Radical scavenging activity; experiment: Antioxidant activity assessed as DPPH free radical scavenging activity by measuring reduction in DPPH absorbance by ELISA relative to untreated control; assay type: functional; design: concentration or dose not given beside the values
Outline: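 Test compounds dissolved in DMSO, ascorbic acid standard in water, both serially diluted. 10 µl sample added to 90 µl of 100 µM DPPH in methanol and kept in the dark at 37 °C for 30 min. Absorbance read at 515 nm. Blank is DMSO plus DPPH. % reduction = (A_B − A_A)/A_B × 100. Run in triplicate.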

[34] = Antioxidant activity assessed as inhibition of peroxynitrite-mediated 3-nitrotyrosine formation by HPLC; assay type: functional
Outline: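 Tyrosine and peroxynitrite, each 100 µM, reacted with compound at 0–300 µM in 100 mM phosphate buffer pH 7.4 at 37 °C for 15 min. Peroxynitrite made from acidified H2O2 plus KNO2, quenched with NaOH, and kept on ice no longer than 30 min before use.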

[35] = system: MC-38; experiment: Antitumor activity against mouse Colon 38 cells implanted in iv dosed C57BL/6 mouse administered as single dose; assay type: functional, organism-based
Outline: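 Female C57BL/6 mice, 6 weeks old, given about 30 mg Colon 38 tumor tissue s.c. in the flank. Randomized into groups of n = 5 when tumors reached about 300 mm3 (day 1). Compound in 5% glucose given as a single iv tail-vein dose on day 1; controls received 5% glucose. Tumor volume = (length × width²)/2 and body weight tracked.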

[36] = target: DNA topoisomerase 2-alpha (Mus musculus) (UniProt Q01320); experiment: Inhibition of topoisomerase 2 from mouse P388 cells assessed as relaxation of pBR322 DNA by agarose gel electrophoresis relative to etoposide; assay type: cell-based
Outline: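 Topoisomerase II purified from P388 cells. One unit relaxes 0.125 µg supercoiled pBR322 DNA, incubated with or without inhibitor at 30 °C for 1 h in 50 mM Tris-HCl pH 8.0, 100 mM KCl, 10 mM MgCl2, 0.5 mM DTT, 1 mM ATP and 30 µg/ml BSA. Products run on 0.7% agarose in TBE, stained with ethidium bromide and imaged under UV.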

[37] = target: T1, DNA topoisomerase 1 (Homo sapiens) (UniProt P11387); experiment: Inhibition of topoisomerase 1 relative to etoposide
T1 sequence (whole entry): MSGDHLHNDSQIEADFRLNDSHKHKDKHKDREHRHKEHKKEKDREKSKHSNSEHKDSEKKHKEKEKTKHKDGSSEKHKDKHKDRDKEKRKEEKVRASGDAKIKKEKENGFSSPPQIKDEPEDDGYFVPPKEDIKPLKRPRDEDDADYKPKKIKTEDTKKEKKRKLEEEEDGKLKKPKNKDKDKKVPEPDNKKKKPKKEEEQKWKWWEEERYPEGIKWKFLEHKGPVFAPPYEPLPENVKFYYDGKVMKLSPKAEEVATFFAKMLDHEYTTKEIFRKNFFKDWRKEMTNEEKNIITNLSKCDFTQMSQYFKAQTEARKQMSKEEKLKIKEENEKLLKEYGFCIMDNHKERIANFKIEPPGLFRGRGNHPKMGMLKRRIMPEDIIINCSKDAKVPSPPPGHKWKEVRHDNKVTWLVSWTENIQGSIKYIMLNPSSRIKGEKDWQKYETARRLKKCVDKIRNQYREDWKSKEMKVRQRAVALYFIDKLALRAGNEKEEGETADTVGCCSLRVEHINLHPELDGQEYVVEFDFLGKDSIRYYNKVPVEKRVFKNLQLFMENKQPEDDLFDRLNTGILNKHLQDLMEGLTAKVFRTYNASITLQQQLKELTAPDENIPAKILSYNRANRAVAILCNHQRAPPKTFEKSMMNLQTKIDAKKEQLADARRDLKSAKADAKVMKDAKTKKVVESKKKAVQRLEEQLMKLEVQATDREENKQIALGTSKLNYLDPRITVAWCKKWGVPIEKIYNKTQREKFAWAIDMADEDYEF

[38] = system: Aspergillus fumigatus; experiment: Antimicrobial activity against Aspergillus fumigatus at 5 ug/mL by agar diffusion method; assay type: functional; settings: read-out: IZ

Sequence of DNA topoisomerase 2-alpha (Mus musculus) (Q01320 whole entry): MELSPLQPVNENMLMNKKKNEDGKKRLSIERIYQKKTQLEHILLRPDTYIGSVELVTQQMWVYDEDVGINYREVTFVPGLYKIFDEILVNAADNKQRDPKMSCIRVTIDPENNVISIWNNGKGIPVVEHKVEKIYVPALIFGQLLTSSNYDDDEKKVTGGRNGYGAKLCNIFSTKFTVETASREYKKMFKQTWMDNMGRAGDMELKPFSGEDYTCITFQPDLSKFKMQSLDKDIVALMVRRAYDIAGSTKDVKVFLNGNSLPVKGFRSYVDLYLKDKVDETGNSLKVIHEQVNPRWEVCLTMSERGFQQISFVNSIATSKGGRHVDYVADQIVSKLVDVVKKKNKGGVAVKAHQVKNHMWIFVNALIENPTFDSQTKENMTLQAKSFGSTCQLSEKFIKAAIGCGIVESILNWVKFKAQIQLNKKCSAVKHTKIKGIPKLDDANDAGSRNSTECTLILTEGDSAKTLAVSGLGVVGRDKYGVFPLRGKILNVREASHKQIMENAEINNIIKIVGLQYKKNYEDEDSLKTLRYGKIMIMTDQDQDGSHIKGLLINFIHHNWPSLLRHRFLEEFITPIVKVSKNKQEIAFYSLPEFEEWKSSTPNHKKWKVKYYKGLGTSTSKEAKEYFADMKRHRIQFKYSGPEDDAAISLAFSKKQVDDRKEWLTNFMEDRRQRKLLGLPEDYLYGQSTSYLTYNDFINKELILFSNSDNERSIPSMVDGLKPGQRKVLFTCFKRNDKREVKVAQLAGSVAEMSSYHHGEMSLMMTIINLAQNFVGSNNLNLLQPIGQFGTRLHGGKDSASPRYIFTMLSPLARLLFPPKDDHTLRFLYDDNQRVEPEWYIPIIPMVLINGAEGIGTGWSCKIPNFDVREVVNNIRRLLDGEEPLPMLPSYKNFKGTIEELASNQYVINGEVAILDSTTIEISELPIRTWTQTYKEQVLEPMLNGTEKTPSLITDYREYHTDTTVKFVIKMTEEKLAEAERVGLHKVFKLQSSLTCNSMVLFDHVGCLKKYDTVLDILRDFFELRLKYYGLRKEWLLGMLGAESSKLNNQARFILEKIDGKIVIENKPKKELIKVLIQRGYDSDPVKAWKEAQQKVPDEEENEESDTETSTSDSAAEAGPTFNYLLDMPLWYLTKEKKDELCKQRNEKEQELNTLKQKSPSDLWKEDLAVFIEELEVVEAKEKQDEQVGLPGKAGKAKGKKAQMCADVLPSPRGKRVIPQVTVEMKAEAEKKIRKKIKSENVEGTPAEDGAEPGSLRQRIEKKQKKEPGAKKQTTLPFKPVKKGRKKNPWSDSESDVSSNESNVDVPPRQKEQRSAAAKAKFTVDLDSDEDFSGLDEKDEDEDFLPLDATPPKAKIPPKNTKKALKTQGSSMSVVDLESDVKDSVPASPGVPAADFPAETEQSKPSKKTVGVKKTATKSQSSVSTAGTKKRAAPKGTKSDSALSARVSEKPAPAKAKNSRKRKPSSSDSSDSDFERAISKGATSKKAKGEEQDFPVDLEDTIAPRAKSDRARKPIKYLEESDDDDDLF

MIC [24]: 0.313 µg/mL (≈ 1.12 µM)
MIC [25]: 1.25 µg/mL (≈ 4.49 µM)
MIC [26]: 0.313 µg/mL (≈ 1.12 µM)
MIC [27]: 1.25 µg/mL (≈ 4.49 µM)
MIC [28]: 0.625 µg/mL (≈ 2.25 µM)
MIC [29]: 0.313 µg/mL (≈ 1.12 µM)
MIC [30]: 2.5 µg/mL (≈ 8.98 µM)
MIC [31]: 1.02 µg/mL (≈ 3.67 µM)
MIC [32]: 6.01 µg/mL (≈ 21.6 µM)
IC50 [34]: 55.1 µM
Ratio [36]: 4.66
Ratio [37]: 4.46
Compound: Cc1cccc(N/N=C2\CCCc3ccccc3C2=O)c1
zone of inhibition at 5 µg/mL [1]: 14 mm
zone of inhibition at 5 µg/mL [2]: 19 mm
zone of inhibition at 5 µg/mL [3]: 9 mm
zone of inhibition at 5 µg/mL [4]: 12 mm
zone of inhibition at 5 µg/mL [5]: 0 mm
zone of inhibition at 5 µg/mL [6]: 15 mm
zone of inhibition at 5 µg/mL [7]: 12 mm
zone of inhibition at 2.5 µg/mL [8]: 14 mm
zone of inhibition at 2.5 µg/mL [9]: 6 mm
zone of inhibition at 2.5 µg/mL [10]: 12 mm
zone of inhibition at 2.5 µg/mL [11]: 6 mm
zone of inhibition at 2.5 µg/mL [12]: 8 mm
zone of inhibition at 2.5 µg/mL [13]: 0 mm
zone of inhibition at 2.5 µg/mL [14]: 10 mm
zone of inhibition at 2.5 µg/mL [15]: 6 mm
zone of inhibition at 1.25 µg/mL [16]: 9 mm
zone of inhibition at 1.25 µg/mL [17]: 3 mm
zone of inhibition at 1.25 µg/mL [18]: 8 mm
zone of inhibition at 1.25 µg/mL [19]: 2 mm
zone of inhibition at 1.25 µg/mL [20]: 5 mm
zone of inhibition at 1.25 µg/mL [21]: 0 mm
zone of inhibition at 1.25 µg/mL [22]: 8 mm
zone of inhibition at 1.25 µg/mL [23]: 0 mm
Activity [33]: 83.1%
Activity [35]: Active
zone of inhibition at 5 µg/mL [38]: 22 mm
